Data reported in ChEMBL document CHEMBL2440012, “Design, synthesis and anticonvulsant properties of new N-Mannich bases derived from 3-phenylpyrrolidine-2,5-diones” (Bioorg Med Chem, 2013).
The source made the active and inactive calls. The rule behind the calls is not given here.

Assays:
Mus musculus [1] = assay: Toxicity in albino CF1 mouse assessed as sedation at 100 mg/kg, ip measured after 4 hrs by rotorod test; format: organism-based; parameters: dose 100 mg/kg, route intraperitoneal; conditions: in vivo
Mus musculus [2] = assay: Anticonvulsant activity in albino CF1 mouse assessed as assessed as protection against 6 Hz psychomotor seizure at 50 mg/kg, ip after 4 hrs by minimal clonic seizure test; format: functional; conditions: route intraperitoneal
How it was run: (§1)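 Male CF-1 mice, groups of four, dosed ip in 0.5% methylcellulose/water suspension, then challenged by 6-Hz corneal stimulation at 32 mA (0.2 ms pulses, 3 s, constant current) at 0.25, 0.5, 1, 2 or 4 h; count of mice out of four protected from stunned posture/clonic seizure.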

Mus musculus [3] = assay: Neurotoxicity in ip dosed albino CF1 mouse assessed as minimum motor impairment in half or more animals measured after 4 hrs by rotorod test; format: toxicity, organism-based; conditions: in vivo
How it was run: (§2)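 Male CF-1 mice given ip suspension in 0.5% methylcellulose/water at 30, 100 and 300 mg/kg; MES, scPTZ (pentylenetetrazole 85 mg/kg sc, CD97 dose for clonic seizures ≥5 s) and rotarod (inability to hold balance 1 min in each of three trials) assessed at 0.5 and 4 h; value is minimum dose active in half or more animals.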

Mus musculus [4] = assay: Anticonvulsant activity against […] psychomotor seizure in ip dosed albino CF1 mouse assessed as time to peak effect by minimal clonic seizure test; format: functional
Mus musculus [5] = assay: Anticonvulsant activity against 6 Hz psychomotor seizure in ip dosed albino CF1 mouse assessed as time to peak effect by minimal clonic seizure test; format: functional
Mus musculus [6] = assay: Anticonvulsant activity against […] psychomotor seizure in ip dosed albino CF1 mouse by minimal clonic seizure test; format: functional
Mus musculus [7] = assay: Anticonvulsant activity in ip dosed albino CF1 mouse assessed as protection against subcutaneous pentylenetetrazole-induced convulsion in half or more animals measured after 0.5 hr; format: functional; conditions: albino CF1, 0.5 h, read-out: MED; how it was run: as §2
Mus musculus [8] = assay: Anticonvulsant activity in albino CF1 mouse assessed as assessed as protection against 6 Hz psychomotor seizure at 100 mg/kg, ip after 0.25 hr by minimal clonic seizure test; format: functional; conditions: route intraperitoneal; how it was run: as §1
Mus musculus [9] = assay: Anticonvulsant activity in albino CF1 mouse assessed as assessed as protection against 6 Hz psychomotor seizure at 100 mg/kg, ip after 2 hrs by minimal clonic seizure test; format: functional; conditions: route intraperitoneal; how it was run: as §1
Rattus norvegicus [10] = assay: Anticonvulsant activity in albino Sprague-Dawley rat assessed as protection against maximal electroshock-induced seizures at 30 mg/kg, po measured after 4 hrs; format: functional
How it was run: (§3)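 Male Sprague-Dawley rats, four per group, dosed p.o. at 30 mg/kg in 0.5% methylcellulose/water suspension; MES test at 0.25, 0.5, 1, 2 and 4 h, motor impairment examined in parallel; number of rats out of four protected.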

Mus musculus [11] = assay: Anticonvulsant activity in albino CF1 mouse assessed as assessed as protection against 6 Hz psychomotor seizure at 50 mg/kg, ip after 0.25 hr by minimal clonic seizure test; format: functional; conditions: route intraperitoneal; how it was run: as §1
Rattus norvegicus [12] = assay: Anticonvulsant activity in albino Sprague-Dawley rat assessed as protection against maximal electroshock-induced seizures at 30 mg/kg, po measured after 1 hr; format: functional; how it was run: as §3
Mus musculus [13] = assay: Anticonvulsant activity in albino CF1 mouse assessed as assessed as protection against 6 Hz psychomotor seizure at 100 mg/kg, ip after 0.5 hr by minimal clonic seizure test; format: functional; conditions: route intraperitoneal; how it was run: as §1
Mus musculus [14] = assay: Anticonvulsant activity in albino CF1 mouse assessed as assessed as protection against 6 Hz psychomotor seizure at 50 mg/kg, ip after 2 hrs by minimal clonic seizure test; format: functional; conditions: route intraperitoneal; how it was run: as §1
Rattus norvegicus [15] = assay: Anticonvulsant activity in albino rat assessed as protection against pilocarpine-induced status epilepticus at 100 mg/kg, ip measured 0.5 hrs post first stage 3 seizure; format: functional, organism-based; parameters: dose 100 mg/kg
How it was run: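 Male Sprague-Dawley rats (150–180 g) dosed ip, followed by challenge dose of pilocarpine; compound given relative to first stage III seizure (time zero or 0.5 h); outcome scored as protection or no protection, plus body-weight change 24 h after first stage III seizure.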

Rattus norvegicus [16] = assay: Anticonvulsant activity in albino Sprague-Dawley rat assessed as protection against maximal electroshock-induced seizures at 30 mg/kg, po measured after 0.5 hr; format: functional; how it was run: as §3
Rattus norvegicus [17] = assay: Anticonvulsant activity in albino Sprague-Dawley rat assessed as protection against maximal electroshock-induced seizures at 30 mg/kg, po measured after 0.25 hr; format: functional; how it was run: as §3
Mus musculus [18] = assay: Anticonvulsant activity in ip dosed albino CF1 mouse assessed as protection against subcutaneous pentylenetetrazole-induced convulsion in half or more animals measured after 4 hrs; format: functional; conditions: albino CF1, 4 h, read-out: MED; how it was run: as §2
Mus musculus [19] = assay: Anticonvulsant activity in albino CF1 mouse assessed as assessed as protection against 6 Hz psychomotor seizure at 50 mg/kg, ip after 1 hr by minimal clonic seizure test; format: functional; conditions: route intraperitoneal; how it was run: as §1
Mus musculus [20] = assay: Anticonvulsant activity in ip dosed albino CF1 mouse assessed as protection against maximal electroshock-induced seizures in half or more animals measured after 0.5 hr; format: functional; conditions: read-out: MED; how it was run: as §2
Mus musculus [21] = assay: Anticonvulsant activity against 6 Hz psychomotor seizure in ip dosed albino CF1 mouse by minimal clonic seizure test; format: functional
Mus musculus [22] = assay: Anticonvulsant activity in ip dosed albino CF1 mouse assessed as protection against maximal electroshock-induced seizures in half or more animals measured after 4 hrs; format: functional; conditions: read-out: MED; how it was run: as §2
Rattus norvegicus [23] = assay: Anticonvulsant activity in albino Sprague-Dawley rat assessed as protection against maximal electroshock-induced seizures at 30 mg/kg, po measured after 2 hrs; format: functional; how it was run: as §3
Mus musculus [24] = assay: Anticonvulsant activity in albino CF1 mouse assessed as assessed as protection against 6 Hz psychomotor seizure at 50 mg/kg, ip after 0.5 hr by minimal clonic seizure test; format: functional; conditions: route intraperitoneal; how it was run: as §1
Mus musculus [25] = assay: Neurotoxicity in ip dosed albino CF1 mouse assessed as time to peak effect by rotorod test; format: toxicity, organism-based; conditions: in vivo
Mus musculus [26] = assay: Anticonvulsant activity in albino CF1 mouse assessed as assessed as protection against 6 Hz psychomotor seizure at 100 mg/kg, ip after 1 hr by minimal clonic seizure test; format: functional; conditions: route intraperitoneal; how it was run: as §1
Mus musculus [27] = assay: Anticonvulsant activity in albino CF1 mouse assessed as assessed as protection against 6 Hz psychomotor seizure at 100 mg/kg, ip after 4 hrs by minimal clonic seizure test; format: functional; conditions: route intraperitoneal; how it was run: as §1

Question: For O=C1CC(c2ccccc2Cl)C(=O)N1CN1CCOCC1 (racemic), which MED (Mus musculus [1]) is on record?
Answer: 300 mg/kg

Question: And the Activity (Mus musculus [2])?
Answer: 0%

Question: What about the MED (Mus musculus [3]) of the same compound?
Answer: 300 mg/kg

Question: What about the Time (Mus musculus [4]) of the same compound?
Answer: 0.5 h

Question: What about the Time (Mus musculus [5]) of the same compound?
Answer: 0.25 h

Question: And the ED50 (Mus musculus [6])?
Answer: 55.6 mg/kg

Question: And the minimal effective dose (Mus musculus [7])?
Answer: 100 mg/kg

Question: What about the Activity (Mus musculus [8]) of the same compound?
Answer: 100%

Question: And the Activity (Mus musculus [9])?
Answer: 100%

Question: What about the Activity (Rattus norvegicus [10]) of the same compound?
Answer: inactive

Question: What about the Activity (Mus musculus [11]) of the same compound?
Answer: 100%

Question: What about the Activity (Rattus norvegicus [12]) of the same compound?
Answer: 25%

Question: And the Activity (Mus musculus [13])?
Answer: 100%

Question: And the Activity (Mus musculus [14])?
Answer: 75%

Question: What about the Activity (Rattus norvegicus [15]) of the same compound?
Answer: inactive

Question: What about the Activity (Rattus norvegicus [16]) of the same compound?
Answer: 25%

Question: What about the Activity (Rattus norvegicus [17]) of the same compound?
Answer: inactive

Question: And the minimal effective dose (Mus musculus [18])?
Answer: 300 mg/kg

Question: What about the Activity (Mus musculus [19]) of the same compound?
Answer: 75%

Question: And the minimal effective dose (Mus musculus [20])?
Answer: 100 mg/kg

Question: And the ED50 (Mus musculus [21])?
Answer: 31.1 mg/kg

Question: What about the minimal effective dose (Mus musculus [22]) of the same compound?
Answer: 100 mg/kg

Question: And the Activity (Rattus norvegicus [23])?
Answer: inactive

Question: And the Activity (Mus musculus [24])?
Answer: 75%

Question: And the Time (Mus musculus [25])?
Answer: 0.25 h

Question: And the Activity (Mus musculus [26])?
Answer: 100%

Question: And the Activity (Mus musculus [27])?
Answer: 100%
